{"data": "Measurements gathered from unrelated publications", "note": "Lines come from different studies, so protocols differ."}
{"SMILES": "Cc1cc(-c2ccnc3[nH]cc(F)c23)cc(F)c1[C@@]1(O)[C@H](C)CN(C2CCS(=O)(=O)CC2)C[C@@H]1C", "species": "male CD-1 mouse", "medium": "plasma", "route": "intravenous", "dose": "1 mg/kg", "Cmax": "1620 ng/mL"}
{"SMILES": "CN(C)C(=O)c1cc2cnc(Nc3ccc(-c4ccc5c(=O)cc(N6CCOCC6)oc5c4)cc3)nc2n1C1CCCC1", "species": "BALB/c mouse", "medium": "plasma", "route": "oral", "dose": "20 mg/kg", "Cmax": "1440 ng/mL"}
{"SMILES": "OCc1nc2ccc(NCc3ccc(C(F)(F)F)cc3)cc2[nH]1", "species": "male BALB/c mouse", "medium": "plasma", "route": "intravenous", "dose": "1 mg/kg", "Cmax": "378 ng/mL"}
{"SMILES": "NCc1ccc(-c2nn(Cc3ccncc3)c3ccccc23)o1", "species": "male CD-1 mouse", "medium": "plasma", "route": "intraperitoneal", "dose": "30 mg/kg", "Cmax": "1150 ng/mL"}
{"SMILES": "CC(C)(C)c1sc2ncnc(Oc3c(F)cccc3OC(F)(F)F)c2c1-c1ccc(Cl)cc1", "species": "mouse", "medium": "plasma", "route": "oral", "dose": "30 mg/kg", "notes": "single dose", "Cmax": "10300 ng/mL"}
{"SMILES": "COc1cc(C2C3=C(COC3=O)N(CCO)c3cc4c(cc32)CCC4)cc(OC)c1OC (centres unmarked)", "species": "female C57BL/6 mouse", "medium": "plasma", "route": "intraperitoneal", "dose": "50 mg/kg", "Cmax": "1040 ng/mL"}
{"SMILES": "OCc1ccc(-c2nn(Cc3ccccc3)c3ccccc23)o1", "species": "male CD-1 mouse", "medium": "plasma", "route": "oral", "dose": "10 mg/kg", "Cmax": "220 ng/mL"}
{"SMILES": "Cc1cc(-c2ccnc3[nH]cc(F)c23)cc(F)c1[C@@]1(O)[C@H](C)CN(C(=O)CN)C[C@@H]1C", "species": "male CD-1 mouse", "medium": "plasma", "route": "oral", "dose": "3 mg/kg", "Cmax": "1260 ng/mL"}
{"SMILES": "Cc1ncsc1-c1ccc([C@H](CC(=O)N2CC3(C2)CN(c2ccc(C#Cc4ccc(C(=O)N5CCC(n6cc(-c7ccc8c(c7)CCN8C(=O)Cc7cccc(OC(F)(F)F)c7)c7c(N)ncnc76)CC5)cc4)cn2)C3)NC(=O)[C@@H]2C[C@@H](O)CN2C(=O)[C@@H](NC(=O)C2(F)CC2)C(C)(C)C)cc1", "species": "male C57BL/6 mouse", "medium": "plasma", "route": "intravenous", "dose": "1 mg/kg", "Cmax": "19000 ng/mL"}
{"SMILES": "Cc1ccc(OCC(=O)N[C@@H](Cc2c[nH]c3ccccc23)C(=O)OC(C)C)cc1", "species": "male Sprague-Dawley mouse", "medium": "plasma", "route": "intravenous", "dose": "10 mg/kg", "Cmax": "1840 ng/mL"}
{"SMILES": "CCOC(=O)c1c(NC(=O)CNC(C)C)sc2c1CCCCC2", "species": "male mouse", "medium": "plasma", "route": "intraperitoneal", "dose": "100 mg/kg", "notes": "single dose", "Cmax": "6340 ng/mL"}
{"SMILES": "NCc1cc2c(cc1F)C(=O)N(C1CCC(=O)NC1=O)C2 (centres unmarked)", "species": "male CD-1 mouse", "medium": "plasma", "route": "oral", "dose": "10 mg/kg", "Cmax": "97.2 ng/mL"}
{"SMILES": "C=CCn1c(=O)c2cnc(Nc3ccc(N4CCN(C)CC4)cc3)nc2n1-c1ccc2c(n1)[C@@](O)(CC)CC2", "species": "mouse", "medium": "plasma", "route": "oral", "dose": "60 mg/kg", "Cmax": "10.5 µM"}
{"SMILES": "Cc1nc2ccc(OCc3ccc(C(F)(F)F)cc3)cc2[nH]1", "species": "male BALB/c mouse", "medium": "plasma", "route": "oral", "dose": "10 mg/kg", "Cmax": "5890 ng/mL"}
{"SMILES": "COC1=CC(c2ccc[nH]2)=N/C1=C\\c1cc(Cc2ccc(OC(F)(F)F)cc2)c(C)[nH]1.Cl", "species": "male CD-1 mouse", "medium": "liver", "route": "oral", "dose": "40 mg/kg", "notes": "single dose", "Cmax": "2660 ng/mL"}
{"SMILES": "NCc1ccc(-c2nn(Cc3ccccc3)c3ccccc23)o1", "species": "male CD-1 mouse", "medium": "plasma", "route": "oral", "dose": "10 mg/kg", "Cmax": "395 ng/mL"}
{"SMILES": "Cc1ncsc1-c1ccc([C@H](C)NC(=O)[C@@H]2C[C@@H](O)CN2C(=O)[C@@H](NC(=O)CCCCCCCCC(=O)N2CCC(n3cc(-c4ccc5c(c4)CCN5C(=O)Cc4cccc(OC(F)(F)F)c4)c4c(N)ncnc43)CC2)C(C)(C)C)cc1", "species": "male C57BL/6 mouse", "medium": "plasma", "route": "intravenous", "dose": "1 mg/kg", "Cmax": "3420 ng/mL"}
{"SMILES": "O=C1CCC(N2Cc3cc(C4CCN(Cc5ccccc5)CC4)ccc3C2=O)C(=O)N1 (centres unmarked)", "species": "male CD-1 mouse", "medium": "plasma", "route": "oral", "dose": "3 mg/kg", "Cmax": "273 ng/mL"}
{"SMILES": "COc1cccc2c(N3CCC(CCP(=O)(O)O)CC3)ncnc12", "species": "female BALB/c mouse", "medium": "serum", "route": "subcutaneous", "dose": "50 mg/kg", "notes": "tumour-bearing", "Cmax": "23000 ng/mL"}
{"SMILES": "COC1=CC(c2ccc[nH]2)=N/C1=C\\c1[nH]c(Cc2ccc(OC(F)(F)F)cc2)cc1Cc1ccc(OC(F)(F)F)cc1", "species": "male CD-1 mouse", "medium": "liver", "route": "oral", "dose": "40 mg/kg", "notes": "single dose", "Cmax": "20300 ng/mL"}
